Activity calls are given as the source filed them. No cut-off for these calls is given here.
Key:
[1] = target: Hydroxyacylglutathione hydrolase (Homo sapiens); assay: Inhibition of human Glyoxalase II expressed in Escherichia coli BL21 (DE3)
[2] = test system: Escherichia coli; assay: Synergistic antibacterial activity against NDM-1 producing Escherichia coli assessed as MIC of meropenem at 32 ug/ml by broth microdilution method; format: functional; conditions: dose 32 µg/ml
[3] = test system: Escherichia coli; assay: Synergistic antibacterial activity against NDM-1 producing Escherichia coli assessed as MIC of imipenem at 32 ug/ml by broth microdilution method; format: functional; conditions: dose 32 µg/ml
[4] = test system: Escherichia coli; assay: Synergistic antibacterial activity against NDM-1 producing Escherichia coli assessed ass MIC of ceftazidime/avibactam at 32 ug/ml by broth microdilution method; format: functional; conditions: dose 32 µg/ml
In short: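 MIC of ceftazidime-avibactam (avibactam fixed at 4 µg/mL) by CLSI broth microdilution in Mueller-Hinton broth. Used the NDM-1-producing multidrug-resistant E. coli clinical isolate SI-001M at 5 × 10⁴ CFU/well, with and without inhibitor at a fixed 32 µg/ml. No colistin added. Triplicate determinations.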

[5] = Inhibition of beta-lactamase IMP-1 (unknown origin) expressed in Escherichia coli BL21(DE3) using imipenem as substrate by measuring substrate hydrolysis by spectrophotometric analysis
In short: (§1)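 Purified enzyme (overproduced in E. coli BL21(DE3), pET-9a; ion-exchange and gel filtration), 1-70 nM final. Reporter substrate 150 μM imipenem, read at 300 nm, 30 °C, 50 mM HEPES pH 7.5. Single-point screen at 100 or 200 μM; Ki from v0/vi vs [I] (0.5–1,000 μM final) assuming competitive inhibition, or Dixon plot. Triplicate.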

[6] = Inhibition of beta-lactamase VIM4 (unknown origin) expressed in Escherichia coli BL21(DE3) using imipenem as substrate by measuring substrate hydrolysis at 200 uM by spectrophotometric analysis
In short: as §1

[7] = Inhibition of beta-lactamase VIM4 (unknown origin) expressed in Escherichia coli BL21(DE3) using imipenem as substrate by measuring substrate hydrolysis at 100 uM by spectrophotometric analysis
In short: as §1

[8] = Inhibition of beta-lactamase VIM2 (unknown origin) expressed in Escherichia coli BL21(DE3) using imipenem as substrate by measuring substrate hydrolysis at 100 uM by spectrophotometric analysis
In short: as §1

[9] = Inhibition of beta-lactamase NDM1 (unknown origin) expressed in Escherichia coli BL21(DE3) using cefotaxime/nitrocefin as substrate by measuring substrate hydrolysis by spectrophotometric analysis
In short: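 His-tagged enzyme from E. coli BL21(DE3) pET-15b, affinity-purified, 1-70 nM final. Reporter substrate 120 μM cefotaxime (260 nm) or 100 μM nitrocefin (482 nm), 30 °C, 50 mM HEPES pH 7.5. Inhibitor 0.5–1,000 μM final; competitive Ki from v0/vi vs [I] slope or Dixon plot. Triplicate.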

[10] = Inhibition of beta-lactamase L1 (unknown origin) expressed in Escherichia coli BL21(DE3) using nitrocefin as substrate by measuring substrate hydrolysis at 100 uM preincubated for 30 mins by spectrophotometric analysis
In short: (§2)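 Enzyme 0.2–0.8 nM in 25 mM HEPES pH 7.5 with 50 μM ZnCl2 final, pre-incubated 30 min at 21 °C with inhibitor (100 μM screen). Nitrocefin 100 μM final, read at 482 nm, 30 °C. Residual activity vs three uninhibited samples; Ki (1–100 μM inhibitor) from Hanes linearization, competitive model. Triplicate.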

[11] = Inhibition of beta-lactamase L1 (unknown origin) expressed in Escherichia coli BL21(DE3) using nitrocefin as substrate by measuring substrate hydrolysis at 200 uM preincubated for 30 mins by spectrophotometric analysis
[12] = test system: Escherichia coli; assay: Antibacterial activity against NDM-1 producing Escherichia coli in presence of colistin by broth microdilution method.; format: functional
[13] = Inhibition of beta-lactamase VIM2 (unknown origin) expressed in Escherichia coli BL21(DE3) using imipenem as substrate by measuring substrate hydrolysis at 200 uM by spectrophotometric analysis
In short: as §1

[14] = Inhibition of beta-lactamase NDM-1 (unknown origin) expressed in Escherichia coli LZ2310 assessed as potentiation of ceftazidime antibacterial activity by measuring ceftazidime induced diameter of inhibition zone at 80 uM incubated for 18 hrs by disk diffusion method (reference value: 15 mm)
In short: (§3)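 Efflux-deficient E. coli LZ2310 (NorE, MdfA, AcrA knocked out) carrying pLB-II with the cloned MBL gene. Mueller-Hinton, CLSI disk diffusion; antibiotic disks (30 µg cefoxitin for VIM-2, 10 µg ampicillin for VIM-4, 30 µg ceftazidime for NDM-1/IMP-1) loaded with inhibitor in DMSO (≤15 µL). Zone diameter after 18 h, 35 ± 1 °C; DMSO and 220 µg EDTA controls. Triplicate.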

[15] = test system: Escherichia coli; assay: Synergistic antibacterial activity against NDM-1 producing Escherichia coli assessed as MIC of ceftazidime at 32 ug/ml by broth microdilution method; format: functional; conditions: dose 32 µg/ml
[16] = Inhibition of beta-lactamase IMP-1 (unknown origin) expressed in Escherichia coli LZ2310 assessed as potentiation of ceftazidime antibacterial activity by measuring ceftazidime induced diameter of inhibition zone at 80 uM incubated for 18 hrs by disk diffusion method (reference value: 9 mm)
In short: as §3

[17] = Inhibition of beta-lactamase NDM1 (unknown origin) expressed in Escherichia coli BL21(DE3) using cefotaxime/nitrocefin as substrate by measuring substrate hydrolysis at 200 uM by spectrophotometric analysis
[18] = Inhibition of beta-lactamase IMP-1 (unknown origin) expressed in Escherichia coli BL21(DE3) using imipenem as substrate by measuring substrate hydrolysis at 200 uM by spectrophotometric analysis
In short: as §1

[19] = Inhibition of beta-lactamase NDM1 (unknown origin) expressed in Escherichia coli BL21(DE3) using cefotaxime/nitrocefin as substrate by measuring substrate hydrolysis at 100 uM by spectrophotometric analysis
[20] = Inhibition of beta-lactamase IMP-1 (unknown origin) expressed in Escherichia coli BL21(DE3) using imipenem as substrate by measuring substrate hydrolysis at 100 uM by spectrophotometric analysis
In short: as §1

[21] = Inhibition of beta-lactamase VIM-2 (unknown origin) expressed in Escherichia coli LZ2310 assessed as potentiation of cefoxitin antibacterial activity by measuring cefoxitin induced diameter of inhibition zone at 80 uM incubated for 18 hrs by disk diffusion method (reference value: 14 mm)
In short: as §3

[22] = Inhibition of beta-lactamase VIM2 (unknown origin) expressed in Escherichia coli BL21(DE3) using imipenem as substrate by measuring substrate hydrolysis by spectrophotometric analysis
In short: as §1

[23] = Inhibition of beta-lactamase VIM4 (unknown origin) expressed in Escherichia coli BL21(DE3) using imipenem as substrate by measuring substrate hydrolysis by spectrophotometric analysis
In short: as §1

[24] = Inhibition of beta-lactamase L1 (unknown origin) expressed in Escherichia coli BL21(DE3) using nitrocefin as substrate by measuring substrate hydrolysis preincubated for 30 mins by spectrophotometric analysis
In short: as §2

[25] = Inhibition of beta-lactamase VIM-2 (unknown origin) expressed in Escherichia coli LZ2310 assessed as potentiation of cefoxitin antibacterial activity by measuring cefoxitin induced diameter of inhibition zone at 320 uM incubated for 18 hrs by disk diffusion method (reference value: 14 mm)
In short: as §3

[26] = Inhibition of beta-lactamase VIM-2 (unknown origin) expressed in Escherichia coli XL-1 assessed as potentiation of cefoxitin antibacterial activity by measuring cefoxitin induced diameter of inhibition zone at 320 uM incubated for 18 hrs by disk diffusion method (reference value: 8 mm)
In short: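 Wild-type efflux E. coli XL-1 Blue transformed with pLB-II-VIM-2. Mueller-Hinton disk diffusion per CLSI, 30 µg cefoxitin disks loaded with inhibitor dissolved in DMSO (≤15 µL). Growth-inhibition zone measured after 18 h at 35 ± 1 °C; DMSO negative and 220 µg EDTA positive controls. Triplicate.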

[27] = Inhibition of beta-lactamase IMP-1 (unknown origin) expressed in Escherichia coli LZ2310 assessed as potentiation of ceftazidime antibacterial activity by measuring ceftazidime induced diameter of inhibition zone at 320 uM incubated for 18 hrs by disk diffusion method (reference value: 9 mm)
In short: as §3

[28] = Inhibition of beta-lactamase CphA (unknown origin) expressed in Escherichia coli BL21(DE3) using imipenem as substrate by measuring substrate hydrolysis by spectrophotometric analysis
In short: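 Enzyme 0.2–0.8 nM in 15 mM cacodylate pH 6.5, no added zinc, pre-incubated 30 min at 21 °C with inhibitor (100 μM screen). Imipenem substrate added from 10 mM stock; hydrolysis at 300 nm, 30 °C. Residual activity vs three uninhibited samples; Ki (1–100 μM inhibitor) by Hanes linearization, competitive model. Triplicate.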

[29] = Binding affinity to beta-lactamase VIM-2 expressed in Escherichia coli BL21(DE3) assessed as association constant at 25 degC by isothermal titration calorimetry
In short: (§4)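 VIM-2 (19 μM) in 10 mM HEPES-NaOH, 0.15 M NaCl, 50 μM ZnSO4, pH 7.5, DMSO matched to ligand (1-2% final). One 0.5 μl then 19 × 2 μl injections of compound (200-400 μM), 150 s apart, 25 °C. Buffer dilution heats subtracted; nonlinear least-squares fit for n, Ka, ΔH; compound concentration adjusted in fitting so n ≈ 1.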

[30] = Binding affinity to beta-lactamase VIM-2 expressed in Escherichia coli BL21(DE3) assessed as dissociation constant at 25 degC by isothermal titration calorimetry
In short: as §4

[31] = Binding affinity to beta-lactamase VIM-2 expressed in Escherichia coli BL21(DE3) assessed as Gibbs free energy at 25 degC by isothermal titration calorimetry
In short: as §4

[32] = Binding affinity to beta-lactamase VIM-2 expressed in Escherichia coli BL21(DE3) assessed as change in enthalpy at 25 degC by isothermal titration calorimetry
In short: as §4

[33] = Binding affinity to beta-lactamase VIM-2 expressed in Escherichia coli BL21(DE3) assessed as change in entropy at 25 degC by isothermal titration calorimetry
In short: as §4

[34] = Inhibition of beta-lactamase IMP-1 (unknown origin) expressed in Escherichia coli LZ2310 assessed as potentiation of ceftazidime antibacterial activity by measuring ceftazidime induced diameter of inhibition zone at 40 uM incubated for 18 hrs by disk diffusion method (reference value: 9 mm)
In short: as §3

| Structure (SMILES) | Ki [5] | inhibition [6] | inhibition [7] | inhibition [8] | Ki [9] | inhibition [10] | inhibition [11] | inhibition [13] | inhibition zone (IZ) [16] | inhibition [17] | inhibition [18] | inhibition [19] | Ki [22] | Ki [23] | inhibition zone (IZ) [25] | inhibition zone (IZ) [26] | inhibition zone (IZ) [27] | further results |
| --- | --- | --- | --- | --- | --- | --- | --- | --- | --- | --- | --- | --- | --- | --- | --- | --- | --- | --- |
| S=c1[nH]nc(-c2cccc(-c3ccccc3)c2)n1/N=C/c1ccc(OCc2ccccc2)cc1 | 9000 nM | inactive | inactive | inactive | 1800 nM | inactive | inactive | inactive | – | – | – | – | – | – | – | – | – | IC50 [1]: 23400 nM; MIC [2]: 64 µg/mL; MIC [3]: 8 µg/mL; MIC [4]: > 256 µg/mL; MIC [12]: > 256 µg/mL; inhibition zone (IZ) [14]: 15 mm; MIC [15]: > 256 µg/mL |
| S=c1[nH]nc(-c2cc3ccccc3[nH]2)n1/N=C/c1ccc(OCc2ccccc2)cc1 | – | inactive | inactive | inactive | – | inactive | inactive | inactive | 9 mm | inactive | 60% | inactive | – | – | – | – | – | – |
| S=c1[nH]nc(Cc2ccc3ccccc3c2)n1/N=C/c1ccc(OCc2ccccc2)cc1 | – | inactive | inactive | inactive | – | inactive | inactive | inactive | 9 mm | inactive | inactive | inactive | – | – | – | – | – | inhibition [20]: inactive |
| O=C(O)c1ccccc1/C=N/n1c(-c2ccc(-c3ccccc3)cc2)n[nH]c1=S | 32400 nM | – | – | – | 1300 nM | – | – | – | – | – | – | – | 2500 nM | 4000 nM | – | – | – | inhibition zone (IZ) [21]: 15 mm; MIC [2]: 32 µg/mL; MIC [3]: 8 µg/mL; MIC [4]: > 256 µg/mL; Ki [24]: 900 nM; MIC [12]: > 256 µg/mL; inhibition zone (IZ) [14]: 15 mm; MIC [15]: > 256 µg/mL |
| S=c1[nH]nc(-c2ccc(-c3ccccc3)cc2)n1/N=C/c1ccc(OCc2ccccc2)cc1 | 11400 nM | inactive | inactive | inactive | – | inactive | inactive | inactive | – | – | – | 64% | – | – | 16 mm | 10 mm | 11 mm | – |
| O=C(O)c1ccccc1/C=N/n1c(-c2cccc(-c3ccccc3)c2)n[nH]c1=S | 17700 nM | – | – | – | 4200 nM | – | – | – | – | – | – | – | 200 nM | 40 nM | 15 mm | 9 mm | 9 mm | Ki [28]: 4000 nM; Ki [24]: 600 nM; Ka [29]: 1.5 10^7/M; Kd [30]: 68 nM; deltaG [31]: -9.8 kcal/mol; deltaH [32]: -7.2 kcal/mol; -TdeltaS [33]: 2.6 kcal/mol |
| Cc1ccccc1-c1n[nH]c(=S)n1/N=C/c1cc([N+](=O)[O-])ccc1O | 11000 nM | – | 44% | inactive | – | 61% | – | inactive | 13 mm | inactive | – | inactive | – | – | – | – | – | Ki [28]: 3000 nM; inhibition zone (IZ) [34]: 9 mm |
| O=C(O)c1ccccc1/C=N/n1c(-c2ccccc2O)n[nH]c1=S | – | – | – | – | – | 40% | – | – | – | inactive | inactive | inactive | 2200 nM | 3000 nM | 17 mm | 10 mm | 12 mm | inhibition [20]: inactive |
